12 molecules from ChEMBL document CHEMBL3085679, “Combining in silico and biophysical methods for the development of Pseudomonas aeruginosa quorum sensing inhibitors: an alternative approach for structure-based drug design” (J Med Chem, 2013) can be followed below.

SMILES strings stand for the structures. pIC50, pKd: −log10 of the molar value. Calls of active or inactive are those of the source. The rule behind the calls is not given here.

Assay [1] can be described thus: Inhibition of Pseudomonas aeruginosa recombinant His6-tagged PqsD expressed in Escherichia coli BL21(lambda DE3) assessed as anthraniloyl-CoA and beta-ketodecanoic acid conversion to heptyl-4-hydroxyquinoline preincubated for 10 mins prior to substrate addition by LC-MS/MS analysis. A digest of the protocol: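 HHQ formation from anthraniloyl-CoA and β-ketodecanoic acid by purified PqsD (0.1 µM) in 0.05 M MOPS pH 7.0, 0.005% Triton X-100, 0.5% final DMSO; 10 min preincubation with inhibitor at 37 °C, started with anthraniloyl-CoA (5 µM final) and β-ketodecanoic acid (70 µM final); HHQ quantified by LC-MS, DMSO control set to 100%; triplicates.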

Assay [2] concerns Pseudomonas aeruginosa. Put plainly: Competitive binding affinity to Pseudomonas aeruginosa recombinant His6-tagged PqsD ACoA-channel expressed in Escherichia coli BL21(lambda DE3) at 100 uM by SPR analysis in presence of (2-nitrophenyl)(phenyl)methanol. The method, boiled down: (§1)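 SPR competition: amine-coupled PqsD on CMD500M chip preincubated by adding competitor (100 µM) to running buffer (50 mM MOPS pH 8.0, 150 mM NaCl, 5% DMSO, 0.1% Triton X-100), flushed at 50 µL/min until stable; test compounds (100 µM) then injected twice at 10 µL/min, 120 s association, 300 s dissociation.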

In assay [3] the test system is Pseudomonas aeruginosa. The assay can be described thus: Competitive binding affinity to Pseudomonas aeruginosa recombinant His6-tagged PqsD ACoA-channel expressed in Escherichia coli BL21(lambda DE3) at 100 uM by SPR analysis in presence of (2-nitrophenyl)methanol. A digest of the protocol: as §1
Background: SPR reads the build-up and loss of mass on a sensor chip optically.

The subject of assay [4] is Pseudomonas aeruginosa. The assay can be described thus: Inhibition of anthraniloyl coenzyme A binding to Pseudomonas aeruginosa recombinant His6-tagged PqsD ACoA-channel expressed in Escherichia coli BL21(lambda DE3) by SPR analysis.
Assay [5] has as its system Pseudomonas aeruginosa. Put plainly: Binding affinity to Pseudomonas aeruginosa recombinant His6-tagged PqsD expressed in Escherichia coli BL21(lambda DE3) at 100 uM by SPR analysis. The method, boiled down:
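SPR: wild-type or R223A mutant PqsD amine-coupled to CMD500M chip (5000-6000 RU) at 12 °C; running buffer 50 mM MOPS pH 8.0, 150 mM NaCl, 5% DMSO, 0.1% Triton X-100; compounds at 100 µM final injected twice, 120 s association, 300 s dissociation, 50 µL/min; double referencing with blanks and DMSO calibration.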

A short description of assay [6]: Binding affinity to Pseudomonas aeruginosa recombinant His6-tagged PqsD expressed in Escherichia coli BL21(lambda DE3) measured every 180 seconds by isothermal titration calorimetric analysis. A digest of the protocol:
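ITC at 25 °C in PBS pH 7.4, 10% glycerol, 5% DMSO; 100 µM His6-PqsD in cell titrated with 2 µL injections of 1.0 mM ligand every 180 s; ligand diluted 1:20 from 20 mM DMSO stock; protein quantified by A280 (ε 17,780 M−1 cm−1); stoichiometry and KD fitted.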
(In ITC the heat of successive injections is recorded.)

For the next assay, the system named is Escherichia coli. Put plainly: Inhibition of Escherichia coli RNA polymerase at 200 uM preincubated for 10 mins prior to DNA template and NTPs addition measured after 10 mins by [5,6-3H]-UTP incorporation assay relative to control. A digest of the protocol: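 E. coli RNA polymerase holoenzyme (1 unit) in 40 mM Tris-HCl pH 7.5, 150 mM KCl, 10 mM MgCl2, 10 mM DTT, 0.1% CHAPS, RNase inhibitor, 2% final DMSO; preincubated with compound 10 min at 25 °C; started with plasmid DNA template plus 400 µM ATP/CTP/GTP, 100 µM UTP and [5,6-3H]-UTP, 10 min at 37 °C; TCA-precipitated RNA counted by scintillation.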

Assay [7] has as its system Pseudomonas aeruginosa. The assay can be described thus: Competitive binding affinity to Pseudomonas aeruginosa recombinant His6-tagged PqsD ACoA-channel expressed in Escherichia coli BL21(lambda DE3) at 1 mM by saturation transfer difference NMR analysis in presence of (2-nitrophenyl)(phenyl)methanol.
In assay [8] the test system is Pseudomonas aeruginosa. The assay can be described thus: Binding affinity to Pseudomonas aeruginosa recombinant His6-tagged PqsD R223A mutant expressed in Escherichia coli BL21(lambda DE3) at 100 uM by SPR analysis. A digest of the protocol:
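Recombinant His6-PqsD R223A (E. coli BL21(λDE3), Ni-NTA purified) amine-coupled to CMD500M chip at 5000-6000 RU. Compounds diluted from 10 mM DMSO stock to 100 µM final in running buffer (50 mM MOPS pH 8.0, 150 mM NaCl, 5% DMSO, 0.1% Triton X-100). Run at 12 °C, 50 µL/min. Each compound injected twice, 120 s association, 300 s dissociation. Data double-referenced against blanks and DMSO calibration.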

The subject of assay [9] is Pseudomonas aeruginosa. The assay can be described thus: Binding affinity to tryptically digested Pseudomonas aeruginosa recombinant His6-tagged PqsD ACoA-channel expressed in Escherichia coli BL21(lambda DE3) at 10 uM after 60 mins by MALDI-TOF-MS analysis. The method, boiled down: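 PqsD (10 µM) and compound (10 µM) preincubated 60 min at 37 °C in 0.05 M MOPS pH 7.0, 0.005% Triton X-100, 0.5% DMSO; buffer exchanged to 0.05 M NH4HCO3 pH 8.1 by diafiltration, trypsin digestion overnight, DTT added; peptides analysed by MALDI-TOF in positive reflector mode, tracking the Cys112-containing fragment.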

The test system of assay [10] is Pseudomonas aeruginosa. The assay can be described thus: Binding affinity to Pseudomonas aeruginosa recombinant His6-tagged PqsD ACoA-channel expressed in Escherichia coli BL21(lambda DE3) at 25 uM after 30 mins by LC-ESI-MS analysis. The method, boiled down:
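PqsD (25 µM) preincubated 30 min at 37 °C with compound (25 µM) in 0.05 M Tris-HCl pH 8.0, 0.5% DMSO; DTT added, then reversed-phase HPLC (C8, water/acetonitrile with 0.05% TFA gradient, 45 °C) coupled to ESI high-resolution TOF MS to detect intact protein–inhibitor adduct mass.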

The pIC50 is the negative decadic logarithm of the IC50, by convention in mol/L. As a reminder, the inhibition is the change of the read-out against control, counted positive when it falls. One may read the pKd as the negative decadic logarithm of the Kd, by convention in mol/L. In the case of `CCN(Cc1ccccc1)C(=O)Nc1cc(-c2ccc(OC)cc2)sc1C(=O)O`, the pIC50 in assay [1] was 5.22. Besides, the outcome with Pseudomonas aeruginosa [2] and in the assay on Pseudomonas aeruginosa [5] was Active. Further, in the assay on Pseudomonas aeruginosa [3], the result was inactive. In addition, in the assay on Pseudomonas aeruginosa [4], the inhibition entry is “Active”. For the same molecule, the pKd in assay [6] is 5.20.

On to `COc1ccc(-c2cc(NC(=O)N[C@@H](Cc3ccccc3)C(=O)O)c(C(=O)O)s2)cc1`, for which the negative logarithm of the IC50 (pIC50) in assay [1] was 6.30. For the same molecule, the outcome with Pseudomonas aeruginosa [2] and in the assay on Pseudomonas aeruginosa [7] was Active. This molecule yielded an inhibition in the assay on Escherichia coli of 10%.

Regarding `COc1ccc(-c2cc(NC(N)=O)c(C(=O)O)s2)cc1`, the pIC50 in assay [1] was 3.77. Also, the outcome in the assay with Pseudomonas aeruginosa [2] was Active. The RU was 25 in the assay with Pseudomonas aeruginosa [5] and 6 with Pseudomonas aeruginosa [8].

As for `COc1ccc(-c2cc(NC(=O)N[C@H](Cc3ccccc3)C(=O)O)c(C(=O)O)s2)cc1`, the pIC50 in assay [1] was 4.59.

For `COc1ccc(-c2cc(NC(=O)NCCc3ccccc3)c(C(=O)O)s2)cc1`, the pIC50 in assay [1] was 4.24.

For `O=C(CCl)Nc1ccc(-c2cc(NC(=O)N[C@@H](Cc3ccccc3)C(=O)O)c(C(=O)O)s2)cc1`, the pIC50 in assay [1] was 5.70. Moreover, the result in the assay with Pseudomonas aeruginosa [9] and with Pseudomonas aeruginosa [10] was Active.

In the case of `COc1ccc(-c2cc(NC(=O)N[C@@H](C)C(=O)O)c(C(=O)O)s2)cc1`, the pIC50 in assay [1] is 5.70. This molecule also gave an inhibition in the assay with Escherichia coli of 10%.

As to `COc1ccc(-c2cc(NC(=O)NCC(=O)O)c(C(=O)O)s2)cc1`, in assay [1], the pIC50 was 5.15.

Turning to `COc1ccc(-c2cc(NC(=O)NC(C)(C)C(=O)O)c(C(=O)O)s2)cc1`, in assay [1], the pIC50 was 4.25.

For `COc1ccc(-c2cc(NC(=O)NCCC(=O)O)c(C(=O)O)s2)cc1`, the pIC50 in assay [1] was 4.43.

`NC(=O)Nc1cc(-c2ccc(Oc3ccccc3)cc2)sc1C(=O)O`: in assay [1], the pIC50 is 4.70. For the same molecule, the outcome with Pseudomonas aeruginosa [2], in the assay on Pseudomonas aeruginosa [3] and with Pseudomonas aeruginosa [5] was Active.

With `COc1ccc(-c2cc(NC(=O)N[C@H](C)C(=O)O)c(C(=O)O)s2)cc1`, in [1], the pIC50 was 4.27.
